High-throughput results deposited in PubChem BioAssay by Broad Institute.
PGC1a acetyl up: raises PGC1a acetylation signal in U2OS cells | 350,000 tested, 0.21% active | activation, % at 15.6 µM | U2OS PGC1a acetylation AlphaScreen, overnight | AID 651723;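 active = every replicate reaching activation of at least 50%, whatever the mean replicate activation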;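 also: hits raise the AlphaScreen acetylation signal above neutral controls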
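System – flag-PGC1a/GCN5 U2OS cells · Quantity – 7000 U2OS cells per well · Signal – AlphaScreen proximity luminescence, anti-acetyl-lysine antibody · Schedule – overnight compound treatment, 37 °C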
* = called active by the depositor. Many of the other results were omitted from the sample, so hits are more common in it than they were.

SMILES | PGC1a acetyl up
Cc1ccc(C(=O)Nc2nc(=O)n(C(=O)CC(C)C)s2)cc1 | -48
Cc1ccc(NC(=S)c2ccncc2)cc1 | 66*
COC(=O)C1CCN(Cc2nnc(-c3ccccc3)o2)CC1 | -47
CN1C[C@H](C(=O)N[C@]2(C)O[C@@]3(O)[C@@H]4CCCN4C(=O)[C@H](Cc4ccccc4)N3C2=O)CC2c3cccc4[nH]cc(c34)C[C@H]21 (some centres not stated) | -43
Cc1c(Cl)cccc1N=Cc1ccc([N+](=O)[O-])s1 | 102*
CN=C1c2cc3cc(OC)ccc3n2CCN1Cc1ccccc1 | 83*
CCCOc1ccccc1-n1sc2c(c1=S)-c1cc(OC)cc3c1N(C(=O)C3=O)C2(C)C | -49
CO[C@H]1CN(C)C(=O)c2cc(NC(=O)c3ccccc3F)ccc2OC[C@@H](C)N(C(C)=O)C[C@@H]1C | -130
COc1ccc(OC)c(-n2c(-c3ccc(C)cc3)n[nH]c2=S)c1 | 70*
COc1ccc2c(c1)CCc1c(C(=O)NCCCn3ccnc3)noc1-2 | -41
Cc1cnc2c(C(=O)O)cnn2c1 | -52
Cc1ccc(Nc2nc(-c3c(C)nc4ccccn34)cs2)cc1 | 121*
COc1ccccc1C(NC(C)=O)c1cc(Cl)c2cccnc2c1O (configuration not stated) | -46
CCOC(=O)c1[nH]c2ccc(OC)cc2c1NC(=O)c1ccc2c(c1)OCO2 | 55*
N/C(=N\OC(=O)CCCOc1ccccc1)c1ccc([N+](=O)[O-])cc1 | -90
CCCS(=O)(=O)c1nnnn1-c1cccc(OC)c1 | 73*
COc1cccc(-c2nn(-c3ccccc3)cc2CN(C)C(C)c2ccncn2)c1 (configuration not stated) | -41
COCC(=O)OCC(=O)Nc1cc(C(C)(C)C)nn1-c1ccccc1 | -47
S=c1[nH]nc(-c2ccco2)n1/N=C/C(Cl)=C/c1ccccc1 | 65*
O=C(OCn1ncc(Br)c(Br)c1=O)c1ccc(F)cc1 | -37
COc1cc(C2C(C#N)=C(N)Oc3c2oc(CO)cc3=O)cc(OC)c1OC (configuration not stated) | 102*
O=C(/C=C/c1ccccc1)CC(O)(c1ccccc1)C(F)(F)C(F)F (configuration not stated) | -42
On1onc2c3cc(-c4ccccc4)nc3ccc21 | 620*
Cc1ccccc1Cn1nc(C)c(NC(=O)c2cc(-c3cccs3)on2)c1C | -47
CC[C@H](C)[C@@H]1OC(=O)[C@@H](C)[C@@H](CC)NC(=O)[C@H](C)N(C)C(=O)C(C)(C)C(=O)C(C)NC(=O)[C@H](Cc2ccccc2)N(C)C(=O)[C@H](C(C)C)N(C)C(=O)CNC(=O)[C@H](CC(C)C)N(C)C(=O)CNC1=O (some centres not stated) | -76
SMILES | PGC1a acetyl up
C[C@H](CO)N1C[C@H](C)[C@H](CN(C)C(=O)NC2CCCCC2)Oc2cc(C#Cc3cccc(F)c3)ccc2S1(=O)=O | -48
CN(C)C(=O)C[C@H]1CC[C@H](NC(=O)C2CCC2)[C@@H](CO)O1 | -44
Cn1cc([N+](=O)[O-])c(C(=O)Nc2nc(-c3ccc(Cl)cc3)cs2)n1 | -63
CN1[C@@H]2CC(OC(=O)[C@H](CO)c3ccccc3)C[C@H]1[C@@H]1O[C@@H]12 (some centres not stated) | -58
Cc1ccc(Cl)c(Cn2cnc3c(cnn3C(C)(C)C)c2=O)c1F | -48
C#CCN(C[C@@H]1[C@@H](OC(=O)NC2CCCC2)[C@@H](OC(=O)NC2CCCC2)Cn2c(=O)ccc(=O)n21)S(=O)(=O)c1ccc(C)cc1 | 111*
CCOC(=O)c1cnn(-c2ccccc2)c1-n1cccc1C(=O)C(=O)Nc1ccc(F)cc1 | 78*
CC(C)CC#Cc1ccc([C@H]2[C@H](CO)N3C(=O)CN(C(=O)Nc4cc(F)ccc4F)C[C@@H]23)cc1 | -57
O=C(NCC[C@@H]1CC[C@H](NS(=O)(=O)Cc2ccccc2)[C@H](CO)O1)C1CCC1 | -61
C[C@@H]1CN([C@@H](C)CO)C(=O)c2cc(C#CC3CCCC3)cnc2O[C@H]1CN(C)C(=O)Nc1ccccc1 | -45
C#CC(CC)(CC)NC(=O)c1ccc(Br)s1 | -46
CN(C)c1ccc(/C=N/N=C2/NC(=O)/C(=C/c3ccc([N+](=O)[O-])cc3)S2)cc1 | 81*
CN(CC(=O)Nc1ccc(F)c(F)c1)S(=O)(=O)c1cccc2nsnc12 | 63*
O=C(CC(Nc1ccc(F)cc1)C(=O)O)c1ccccc1 (configuration not stated) | 76*
Cc1ccc(S(=O)(=O)OCCC2=CC(=O)CCN2Cc2ccccc2)cc1 | -63
Oc1ccc(Nc2nnc(-c3ccc(O)cc3)c3ccccc23)cc1 | 63*
Cc1cc(C)n2c(SCC(=O)NCc3ccco3)nnc2n1 | 63*
COc1ccccc1CN1CCCC(C(=O)N(C)Cc2ccccc2)C1 (configuration not stated) | -45
Cc1ccc(S(=O)(=O)C(C#N)c2nc3ccccc3nc2N2CCCC2)cc1 (configuration not stated) | -50
O=C(c1ccc(F)cc1)N1CC(=O)N2[C@H](CO)[C@@H](c3ccc(C#CCC4CCCC4)cc3)[C@@H]2C1 | -49
CCCCCCC[C@@H](C/C=C/CCC(=O)O)OC | -45
Cc1c(C(=S)Nc2ccccc2)cnn1-c1ccc([N+](=O)[O-])cc1 | 71*
CO[C@@H]1CN(C)C(=O)c2cc(NC(=O)c3ccc4c(c3)OCO4)ccc2OC[C@@H](C)N(CC2CC2)C[C@H]1C | -105
C[C@@H]1CN([C@@H](C)CO)C(=O)c2cc(NC(=O)Nc3cccc4ccccc34)ccc2O[C@@H](C)CCCCO[C@H]1CN(C)C(=O)NC1CCCCC1 | -42
O=C(Nc1ccccc1N1CCOCC1)C1(c2ccc(Cl)cc2)CCC1 | -41
SMILES | PGC1a acetyl up
C[C@H]1CCCCO[C@@H](CN(C)C(=O)c2ccccc2)[C@@H](C)CN([C@@H](C)CO)C(=O)c2cc(NC(=O)Nc3ccc(F)cc3)ccc2O1 | -43
CN1c2ccccc2C2(C)CCCC3=Cc4cccc([N+](=O)[O-])c4OC312 (configuration not stated) | 69*
O=C(Nc1cc(S(=O)(=O)N2CCOCC2)ccc1Cl)c1cc([N+](=O)[O-])ccc1Cl | 67*
Cc1ccc(C(=O)N2CCN(c3ccc(NC(=S)NC(=O)c4cccs4)cc3)CC2)cc1 | 53*
CCCCC(O)(CCCC)C(=O)N/N=C(\C)c1ccc(Cl)cc1 | -44
COc1ccc(C(=O)NC(=S)N(C)Cc2ccccc2)cc1Br | -49
NC(=O)c1ccccc1NC(=O)/C=C/C(=O)O | 62*
CCOC(=O)NC(=S)Nc1cccc(NC(=S)NC(=O)OCC)c1 | -40
CN(C)CCCNC(=O)CC1C[C@H](C(=O)N2CCCCC2)[C@@]2(CCc3ccccc3)c3[nH]c4ccccc4c3CCN2C1=O (some centres not stated) | 99*
CCOC(=O)c1ccc(NC(=O)CCS(=O)(=O)c2ccc(Br)s2)cc1 | 50*
CCCNC(=O)COC(=O)c1ccccc1C(=O)c1ccc(Cl)c([N+](=O)[O-])c1 | 127*
CC1CC(C)(C)CC(=O)C1C(=O)c1ccccc1 (configuration not stated) | -49
CCOc1ccc(NC(=O)c2cccc3c2C(=O)N(CCOC)C3)cc1 | 94*
CC(=O)Nc1ccc(OS(=O)(=O)c2ccc(C)cc2C)cc1 | -48
CCCNC(=O)N(C)C[C@H]1Oc2cc(C#CC(C)C)ccc2S(=O)(=O)N([C@@H](C)CO)C[C@H]1C | -51
COc1ccc2c(-c3ccccc3)cc(=O)[nH]c2c1 | -42
CCOC(=O)C(=Cc1ccc(OCc2ccc([N+](=O)[O-])cc2)c(OC)c1)C(=O)OCC | -57
CC(=O)c1cccc(-c2ccnc3c2CC(C(=O)NCc2ccco2)O3)c1 (configuration not stated) | 52*
